Measurements published in ChEMBL document CHEMBL3272173, “Synthesis and biological activity of peptide antagonists of luliberin (luteinizing hormone-releasing hormone)” (J Med Chem, 1979).
Peptide text beside a SMILES is read from it. * marks the point of attachment. Cbz = O=C(OCc1ccccc1)*; Bn = c1ccc(C*)cc1

Experiments:
Rattus norvegicus [1] = experiment: Antiovulatory activity in sc dosed CD rat assessed as blockade of ovulation administered as six doses at 1200, 1230, 1300, 1350, 1400 and 1450 hrs during proestrus stage measured during estrus stage by dissecting microscopic analysis; format: functional
In short: (§1)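 Cycling Charles River CD rats were given six subcutaneous injections of analogue in 0.1 mL propylene glycol on the afternoon of proestrus, and controls received vehicle alone. Rats were killed the next morning (estrus). Ovulating animals were scored and ova in the oviducts were counted under a dissecting microscope.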

Rattus norvegicus [2] = experiment: Antiovulatory activity in CD rat assessed as blockade of ovulation at 0.3 mg, sc administered as six doses at 1200, 1230, 1300, 1350, 1400 and 1450 hrs during proestrus stage measured during estrus stage by dissecting microscopic analysis; format: functional; in short: as §1
[3] = molecular target: T1, Gonadotropin-releasing hormone receptor (Rattus norvegicus) (UniProt P30969); experiment: In vitro antagonist activity at GNRHR in CD rat anterior pituitary gland assessed as inhibition of LH-RH-stimulated LH release at compound to LH-RH molar ratio of 10 after 4 hrs by radioimmunoassay; conditions: concentration not given here
T1 sequence (whole entry): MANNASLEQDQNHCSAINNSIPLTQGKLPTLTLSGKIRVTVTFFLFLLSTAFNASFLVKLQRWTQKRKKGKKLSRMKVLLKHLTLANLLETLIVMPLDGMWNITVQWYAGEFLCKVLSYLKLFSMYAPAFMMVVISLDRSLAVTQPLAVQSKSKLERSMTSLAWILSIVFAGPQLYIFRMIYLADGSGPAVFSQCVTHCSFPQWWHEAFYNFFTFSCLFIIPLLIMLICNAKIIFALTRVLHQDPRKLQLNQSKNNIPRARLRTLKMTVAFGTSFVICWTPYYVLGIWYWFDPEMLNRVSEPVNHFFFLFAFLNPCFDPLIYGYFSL
In short: (§2)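 Anterior pituitaries from diestrus CD rats (200-250 g) were dissociated enzymatically (collagenase, hyaluronidase, then Viokase). Cells were cultured 4 days at 1.67 × 10^5 cells/mL in DME with 10% horse serum and 2.5% fetal calf serum, then washed serum-free. Duplicate cultures received LH-RH (2-5 × 10^-10 M) with a single analogue concentration in serum-free DME for 4 h at 37 °C. LH in the medium was measured by RIA and reported as % inhibition of LH-RH-stimulated release.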

[4] = molecular target: T1, Gonadotropin-releasing hormone receptor (Rattus norvegicus); experiment: In vitro antagonist activity at GNRHR in CD rat anterior pituitary gland assessed as ratio of molar concentration of compound to LH-RH for inhibition of LH-RH-stimulated LH release after 4 hrs by radioimmunoassay
In short: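 Monolayers were cultured 4 days from dissociated anterior pituitary cells of diestrus CD rats. They were exposed in duplicate to LH-RH (2-5 × 10^-10 M) plus multiple analogue concentrations in serum-free DME for 4 h at 37 °C. LH in the medium was measured by radioimmunoassay. The ED50 molar ratio is the analogue:LH-RH molar ratio giving 50% inhibition of LH-RH-stimulated LH release.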

Rattus norvegicus [5] = experiment: Antiovulatory activity in CD rat assessed as blockade of ovulation at 3 mg, sc administered as six doses at 1200, 1230, 1300, 1350, 1400 and 1450 hrs during proestrus stage measured during estrus stage by dissecting microscopic analysis; format: functional; in short: as §1
[6] = molecular target: T1, Gonadotropin-releasing hormone receptor (Rattus norvegicus); experiment: In vitro antagonist activity at GNRHR in CD rat anterior pituitary gland assessed as inhibition of LH-RH-stimulated LH release at compound to LH-RH molar ratio of 200 after 4 hrs by radioimmunoassay; conditions: concentration not given here; in short: as §2
Rattus norvegicus [7] = experiment: Antiovulatory activity in CD rat assessed as blockade of ovulation at 5 mg, sc administered as six doses at 1200, 1230, 1300, 1350, 1400 and 1450 hrs during proestrus stage measured during estrus stage by dissecting microscopic analysis; format: functional; in short: as §1
[8] = molecular target: T1, Gonadotropin-releasing hormone receptor (Rattus norvegicus); experiment: In vitro antagonist activity at GNRHR in CD rat anterior pituitary gland assessed as inhibition of LH-RH-stimulated LH release at compound to LH-RH molar ratio of 2800 after 4 hrs by radioimmunoassay; conditions: concentration not given here; in short: as §2
[9] = molecular target: T1, Gonadotropin-releasing hormone receptor (Rattus norvegicus); experiment: In vitro antagonist activity at GNRHR in CD rat anterior pituitary gland assessed as inhibition of LH-RH-stimulated LH release at compound to LH-RH molar ratio of 4000 after 4 hrs by radioimmunoassay; conditions: concentration not given here; in short: as §2
[10] = molecular target: T1, Gonadotropin-releasing hormone receptor (Rattus norvegicus); experiment: In vitro antagonist activity at GNRHR in CD rat anterior pituitary gland assessed as inhibition of LH-RH-stimulated LH release at compound to LH-RH molar ratio of 28 after 4 hrs by radioimmunoassay; conditions: concentration not given here; in short: as §2
Rattus norvegicus [11] = experiment: Antiovulatory activity in CD rat assessed as blockade of ovulation at 1 mg, sc administered as six doses at 1200, 1230, 1300, 1350, 1400 and 1450 hrs during proestrus stage measured during estrus stage by dissecting microscopic analysis; format: functional; in short: as §1

ED50 [4] | Structure (SMILES) | ED50 (Rattus norvegicus [1]) | inhibition (INH) (Rattus norvegicus [5]) | further results
1.5 molar ratio | CC(C)C[C@H](NC(=O)[C@@H](Cc1ccccc1)NC(=O)[C@H](Cc1ccc(O)cc1)NC(=O)[C@H](CO)NC(=O)[C@H](Cc1c[nH]c2ccccc12)NC(=O)[C@H](COCc1ccccc1)NC(=O)OCc1ccccc1)C(=O)N[C@@H](CCCNC(=N)N)C(=O)N1CCC[C@H]1C(=O)NCC(N)=O.Cl | >3 mg | 40% | inhibition [3]: 90%
1.3 molar ratio | CCNC(=O)[C@@H]1CCCN1C(=O)[C@H](CCCNC(=N)N)NC(=O)[C@H](CC(C)C)NC(=O)[C@@H](Cc1ccccc1)NC(=O)[C@H](Cc1ccc(O)cc1)NC(=O)[C@H](CO)NC(=O)[C@H](Cc1c[nH]c2ccccc12)NC(=O)[C@H](COCc1ccccc1)NC(=O)OCc1ccccc1.Cl | 2.5 mg |  | inhibition [3]: 93%; inhibition (INH) (Rattus norvegicus [7]): 80%
100 molar ratio | CC(C)C[C@H](NC(=O)CNC(=O)[C@H](Cc1ccc(O)cc1)NC(=O)[C@H](CO)NC(=O)[C@H](Cc1c[nH]c2ccccc12)NC(=O)[C@H](COCc1ccccc1)NC(=O)OCc1ccccc1)C(=O)N[C@@H](CCCNC(=N)N)C(=O)N1CCC[C@H]1C(=O)NCC(N)=O.Cl (Cbz-S(Bn)WSYGLRPG-NH2) |  | 20% | inhibition [8]: 100%

Second part, the compound before the results:

Structure (SMILES) | ED50 [4] | ED50 (Rattus norvegicus [1]) | inhibition (INH) (Rattus norvegicus [5]) | further results
CC(=O)O.CCNC(=O)[C@@H]1CCCN1C(=O)[C@H](CCCNC(=N)N)NC(=O)[C@H](CC(C)C)NC(=O)[C@H](NC(=O)[C@H](Cc1ccc(O)cc1)NC(=O)[C@H](CO)NC(=O)[C@H](Cc1c[nH]c2ccccc12)NC(=O)[C@H](CCC(N)=O)NC(=O)OCc1ccccc1)[C@@H](O)c1ccccc1 |  | 0.1 mg |  | inhibition (INH) (Rattus norvegicus [2]): 100%
CCNC(=O)[C@@H]1CCCN1C(=O)[C@H](CCCNC(=N)N)NC(=O)[C@H](CC(C)C)NC(=O)[C@@H](CCSC)NC(=O)[C@H](Cc1ccc(O)cc1)NC(=O)[C@H](CO)NC(=O)[C@H](Cc1c[nH]c2ccccc12)NC(=O)[C@H](CCC(N)=O)NC(=O)OCc1ccccc1.Cl |  | 3 mg | 60% | inhibition [6]: 85%
CC(C)C[C@H](NC(=O)CNC(=O)[C@H](Cc1ccc(O)cc1)NC(=O)[C@H](CO)NC(=O)[C@H](Cc1c[nH]c2ccccc12)NC(=O)[C@H](CCC(N)=O)NC(=O)OCc1ccccc1)C(=O)N[C@@H](CCCNC(=N)N)C(=O)N1CCC[C@H]1C(=O)NCC(N)=O.Cl (HELM PEPTIDE1{[O=C(OCc1ccccc1)[*:2]].Q.W.S.Y.G.L.R.P.G.[am]}$$$$V2.0) |  | >1 mg |  | inhibition [9]: 33%
CC(=O)O.CCNC(=O)[C@@H]1CCCN1C(=O)[C@H](CCCNC(=N)N)NC(=O)[C@H](CC(C)C)NC(=O)[C@@H](Cc1ccccc1)NC(=O)[C@H](Cc1ccc(O)cc1)NC(=O)[C@H](CO)NC(=O)[C@H](Cc1c[nH]c2ccccc12)NC(=O)[C@H](CCC(N)=O)NC(=O)OCc1ccccc1 |  | >5 mg |  | inhibition (INH) (Rattus norvegicus [7]): 0%
CC(=O)O.CCNC(=O)[C@@H]1CCCN1C(=O)[C@H](CCCNC(=N)N)NC(=O)[C@H](CC(C)C)NC(=O)[C@@H](CCC(N)=O)NC(=O)[C@H](Cc1ccc(O)cc1)NC(=O)[C@H](CO)NC(=O)[C@H](Cc1c[nH]c2ccccc12)NC(=O)[C@H](CCC(N)=O)NC(=O)OCc1ccccc1 |  | >1 mg |  | inhibition [10]: 77%; inhibition (INH) (Rattus norvegicus [11]): 20%
